Results reported in ChEMBL document CHEMBL1121744, “Synthesis and antihypertensive activity of a series of 8-substituted 1-oxa-3,8-diazaspiro[4.5]decan-2-ones” (J Med Chem, 1981).

Legend:
Canis familiaris [1] = test: Percent inhibition of the pressor responses to 1 ug/kg iv Epinephrine in pentobarbital-anesthetized dogs for a dose of 0.1 mg/kg; assay type: functional; conditions: Canis lupus familiaris
Outline: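 Dogs anesthetized with sodium pentobarbital 35 mg/kg iv; femoral artery cannulated for blood pressure, femoral vein for dosing. Epinephrine 1 μg/kg iv given at about 10-min intervals before and after increasing test doses. Test doses given iv at 90-min intervals. Result is per cent inhibition of the pressor response.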

Rattus norvegicus [2] = test: The antihypertensive activity as percentage fall in systolic blood pressure in spontaneously hypertensive rats after a period of 2 hr for a dose of 50 mg/kg po
Rattus norvegicus [3] = test: The antihypertensive activity as percentage fall in systolic blood pressure in spontaneously hypertensive rats after a period of 4 hr for a dose of 50 mg/kg po
Canis familiaris [4] = test: Percent inhibition of the pressor responses to 0.75 ug/kg iv norepinephrine in pentobarbital-anesthetized dogs for a dose of 1 mg/kg; assay type: functional; conditions: Canis lupus familiaris
Outline: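 Pentobarbital-anesthetized dogs (35 mg/kg iv) with femoral arterial pressure recording. Epinephrine (1 μg/kg), norepinephrine (0.75 μg/kg) and phenylephrine (7.5 μg/kg) iv challenges were given about every 10 min before and after rising iv test doses, which were spaced 90 min apart. Value is % inhibition of the pressor response.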

For `O=C1NCC2(CCN(CCc3c[nH]c4ccccc34)CC2)O1`, the inhibition in vivo at 0.1 mg/kg (Canis familiaris [1]) was > 100%, the “Decrease in blood pressure” value (Rattus norvegicus [2]) was 10% and the “Decrease in blood pressure” value (Rattus norvegicus [3]) was 11%.

For `CN1CC2(CCN(CC(O)C3COc4ccccc4O3)CC2)OC1=O` (centres undefined), the inhibition in vivo at 1 mg/kg (Canis familiaris [4]) was 60%.
